Assay results taken from ChEMBL document CHEMBL1127811, “Inhibitors of cholesterol biosynthesis. 2. Hypocholesterolemic and antioxidant activities of benzopyran and tetrahydronaphthalene analogues of the tocotrienols” (J Med Chem, 1994).
Where “and” joins values, the source holds several entries; their conditions need not be identical. Equal entries are not always repeated. One block for each compound: values may come before it.

Columns and labels:
[1] = species: Gallus gallus; assay: (§1) Hypocholesterolemic activity in 6-week old male mormocholesterolemic chickens using experiment 4; type: functional
Outline: (§2)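 Male chickens, 6 weeks old. Test compound mixed at 50 ppm into a corn-soybean control diet; controls get the diet alone. After the feeding period, birds are fasted 36 h and refed 48 h before sacrifice. Serum total, LDL and HDL cholesterol (mg/100 mL) and triglycerides measured; expressed as mean ± SD and percent of control, n = 6–12 per group.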

[2] = species: Gallus gallus; assay: as §1; type: functional; remark: listed apart in the source
Outline: (§3)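 Six-week-old male chickens fed corn-soybean control diet with test compound at 50 ppm. Birds fasted 36 h, then refed 48 h before sacrifice. Serum total, LDL and HDL cholesterol and triglycerides measured (mg/100 mL), HDL/total ratio computed. Means ± SD, n = 6–12 per group, also as % of control. Significance p < 0.01 within each study.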

[3] = test system: HepG2; assay: In vitro inhibition of cholesterol biosynthesis in Hep G2 cells; type: functional, Homo sapiens; design: concentration or dose not given beside the values
Outline: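 HepG2 human hepatoma cells incubated 4 h with compound at 10 μM, DMSO vehicle controls. Mean % inhibition vs controls, SD ≤ ±10%, n ≥ 8.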

[4] = LDL oxidation assay as spectrophotometric determination of TBARS; type: functional
Outline: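 LDL (0.5 mg/mL protein stock) in saline/20 mM HEPES with drug in ethanol, oxidised by CuSO4 (4 × 10⁻⁴ M stock), 37 °C, 5 h, in duplicate. Stopped with EDTA; TCA/TBA added, boiled 30 min, A535 read. Malonaldehyde equivalents from tetramethoxypropane standard curve. IC50 = concentration inhibiting 50% TBARS vs ethanol controls.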

[5] = Compound oxidation potential using cyclic voltametry; type: ADME
[6] = species: Gallus gallus; assay: Ratio of HDL/total cholesterol value; type: functional; outline: as §3
[7] = species: Gallus gallus; assay: Hypocholesterolemic activity in 6-week old male mormocholesterolemic chickens using experiment 2; type: functional; outline: as §3
[8] = target: T1, 3-hydroxy-3-methylglutaryl-coenzyme A reductase (Homo sapiens) (UniProt P04035); assay: In vitro suppression of HMG-CoA reductase (HMGR) in Hep G2 cells; type: cell-based; design: concentration or dose not given beside the values; settings: HepG2, concentration not given here
T1 sequence (whole entry): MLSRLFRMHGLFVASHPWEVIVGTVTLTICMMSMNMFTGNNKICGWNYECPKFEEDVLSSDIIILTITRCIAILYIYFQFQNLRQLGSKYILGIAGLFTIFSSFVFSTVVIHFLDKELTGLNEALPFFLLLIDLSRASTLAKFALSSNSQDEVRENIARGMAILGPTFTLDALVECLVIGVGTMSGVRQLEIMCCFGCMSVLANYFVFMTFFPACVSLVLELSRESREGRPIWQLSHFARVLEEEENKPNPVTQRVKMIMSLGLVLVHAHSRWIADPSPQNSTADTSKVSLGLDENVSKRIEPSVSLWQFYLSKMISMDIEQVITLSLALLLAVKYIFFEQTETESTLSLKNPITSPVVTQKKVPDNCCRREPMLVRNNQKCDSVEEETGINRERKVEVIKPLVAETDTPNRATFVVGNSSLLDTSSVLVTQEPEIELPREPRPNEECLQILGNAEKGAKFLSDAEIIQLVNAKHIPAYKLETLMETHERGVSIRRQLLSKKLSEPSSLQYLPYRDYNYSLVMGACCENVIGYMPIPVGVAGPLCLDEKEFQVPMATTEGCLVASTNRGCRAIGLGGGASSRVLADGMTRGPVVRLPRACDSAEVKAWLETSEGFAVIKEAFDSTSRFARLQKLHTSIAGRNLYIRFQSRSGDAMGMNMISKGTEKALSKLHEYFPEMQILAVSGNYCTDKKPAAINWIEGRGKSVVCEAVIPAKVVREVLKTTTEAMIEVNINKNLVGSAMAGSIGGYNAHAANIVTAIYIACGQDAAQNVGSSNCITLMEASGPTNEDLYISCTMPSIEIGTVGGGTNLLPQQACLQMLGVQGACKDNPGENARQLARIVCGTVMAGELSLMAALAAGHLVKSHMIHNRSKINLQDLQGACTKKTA
Outline: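 HepG2 cells treated 4 h with compound at 10 μM, DMSO vehicle controls. HMG-CoA reductase activity assayed in microsomal fraction isolated at end of incubation. Mean % suppression vs controls, SD ≤ ±10%, n ≥ 8.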

[9] = species: Gallus gallus; assay: (§4) Hypocholesterolemic activity in 6-week old male mormocholesterolemic chickens using experiment 3; type: functional; outline: as §2
[10] = species: Gallus gallus; assay: as §4; type: functional; outline: as §3; remark: listed apart in the source
[11] = species: Gallus gallus; assay: (§5) Hypocholesterolemic activity in 6-week old male mormocholesterolemic chickens using experiment 1; type: functional; outline: as §2
[12] = species: Gallus gallus; assay: as §5; type: functional; outline: as §3; remark: listed apart in the source

SMILES: CC(C)=CCCC1(C)CCc2cc(O)ccc2O1 (stereo not given)
LDL cholesterol [1]: 32 mg 100ml-1
HDL cholesterol [2]: 93 mg 100ml-1
Total cholesterol [2]: 131 mg 100ml-1
Triglycerides [2]: 73 mg 100ml-1
Inhibition [3]: 35%
IC50 [4]: 2 µM
Potential [5]: 1.2
Ratio [6]: 0.71

IC50 [4]: > 10 µM
Potential [5]: 1.44
SMILES: CC(C)=CCC/C(C)=C/CC/C(C)=C/CCC1(C)CCc2ccc(O)cc2O1 (stereo not given)
Inhibition [3]: 58%

SMILES: CCCCC/C=C\C/C=C\CCCCCCCC1(C)CCc2cc(O)c(C)c(C)c2O1 (stereo not given)
Inhibition [3]: 18%

inhibition [8]: 53%
IC50 [4]: 0.6 µM
Potential [5]: 1.05
SMILES: CC(C)=CCC/C(C)=C/CC/C(C)=C/CCC1(C)CCc2cc(O)ccc2O1 (stereo not given)
Triglycerides [7]: 80 mg 100ml-1
Inhibition [3]: 62%
Ratio [6]: 0.61

SMILES: CC(C)=CCC/C(C)=C/CC/C(C)=C/CC/C(C)=C/CCC1(C)CCc2cc(O)c(C)c(C)c2O1 (stereo not given)
Inhibition [3]: 0%

SMILES: CC(C)=CCC/C(C)=C/CC/C(C)=C/CCC1(C)CCc2cc(O)cc(C#N)c2O1 (stereo not given)
LDL cholesterol [9]: 54 mg 100ml-1
HDL cholesterol [10]: 94 mg 100ml-1
Total cholesterol [10]: 151 mg 100ml-1
Triglycerides [10]: 83 mg 100ml-1
Inhibition [3]: 63%
Ratio [6]: 0.62

SMILES: CC(C)=CCC/C(C)=C/CC/C(C)=C/CCC1(C)CCc2cc(O)c3ccccc3c2O1 (stereo not given)
LDL cholesterol [9]: 61 mg 100ml-1
HDL cholesterol [10]: 97 mg 100ml-1
Total cholesterol [10]: 160 mg 100ml-1
Triglycerides [10]: 81 mg 100ml-1
inhibition [8]: 57%
Inhibition [3]: 57%
Potential [5]: 0.8
Ratio [6]: 0.61

SMILES: CC(C)=CCC/C(C)=C/CC/C(C)=C/CCC1CCc2cc(O)c(C)c(C)c2O1 (stereo not given)
LDL cholesterol [9]: 85 mg 100ml-1
LDL cholesterol [1]: 76 mg 100ml-1
HDL cholesterol [2]: 97 mg 100ml-1
Total cholesterol [2]: 178 mg 100ml-1
Triglycerides [2]: 83 mg 100ml-1
HDL cholesterol [10]: 102 mg 100ml-1
Total cholesterol [10]: 197 mg 100ml-1
Triglycerides [10]: 86 mg 100ml-1
inhibition [8]: 67%
Inhibition [3]: 62%
Ratio [6]: 0.52 and 0.54

SMILES: CCCCCCCCCCCCCC1(C)CCc2cc(O)c(C)c(C)c2O1 (stereo not given)
Inhibition [3]: 16%

SMILES: CC(=O)Oc1cc2c(c(C)c1C)OC(CC/C=C(\C)CC/C=C(\C)CCC=C(C)C)CC2 (stereo not given)
LDL cholesterol [1]: 44 mg 100ml-1
HDL cholesterol [2]: 87 mg 100ml-1
Total cholesterol [2]: 139 mg 100ml-1
Triglycerides [2]: 67 mg 100ml-1
Ratio [6]: 0.63

Potential [5]: 0.96
SMILES: CC(C)=CCC/C(C)=C/CC/C(C)=C/CCC1(C)CC(O)c2cc(O)c(C)c(C)c2O1 (stereo not given)
Inhibition [3]: 56%

SMILES: CC(C)=CCC/C(C)=C/CC/C(C)=C/CCC1(C)CCc2cc(F)ccc2O1 (stereo not given)
Inhibition [3]: 35%

SMILES: CC(C)=CCC/C(C)=C/CC/C(C)=C/CCC1CCc2cc(O)ccc2C1 (stereo not given)
LDL cholesterol [9]: 57 mg 100ml-1
HDL cholesterol [10]: 94 mg 100ml-1
Total cholesterol [10]: 152 mg 100ml-1
Triglycerides [10]: 76 mg 100ml-1
Inhibition [3]: 40%
Ratio [6]: 0.62

SMILES: CC(C)=CCC/C(C)=C/CC/C(C)=C/CCC1(C)CC(=O)c2cc(O)c(C)c(C)c2O1 (stereo not given)
LDL cholesterol [11]: 36 mg 100ml-1
HDL cholesterol [12]: 108 mg 100ml-1
Total cholesterol [12]: 133 mg 100ml-1
Triglycerides [12]: 64 mg 100ml-1
inhibition [8]: 16%
Inhibition [3]: 93%
IC50 [4]: 2 µM
Potential [5]: 1.2
Ratio [6]: 0.81

IC50 [4]: 10 µM
SMILES: CC(C)=CCC/C(C)=C/CC/C(C)=C/CCC1(C)CCc2cc(O)c(C(C)(C)C)cc2O1 (stereo not given)
Inhibition [3]: 38%

SMILES: CC(C)=CCC/C(C)=C/CC/C(C)=C/CCC1Oc2c(cc(O)c(C)c2C)C(=O)/C1=N\O (stereo not given)
Inhibition [3]: 84%

SMILES: COc1cc2c(c(C)c1C)OC(C)(CC/C=C(\C)CC/C=C(\C)CCC=C(C)C)CC2 (stereo not given)
Inhibition [3]: 0%

SMILES: CCCCC/C=C\C/C=C\C/C=C\CCCCC1(C)CCc2cc(O)c(C)c(C)c2O1 (stereo not given)
Inhibition [3]: 22%

SMILES: CCCCCCCC/C=C/CCCCCCCC1(C)CCc2cc(O)c(C)c(C)c2O1 (stereo not given)
Inhibition [3]: 10%

SMILES: CC(C)=CCC/C(C)=C/CC/C(C)=C/CCc1cc(=O)c2cc(O)c(C)c(C)c2o1
Inhibition [3]: 71%

SMILES: CC(C)=CCC/C(C)=C/CC/C(C)=C/CCC1(C)CCc2cc(C)c(C)cc2O1 (stereo not given)
Inhibition [3]: 33%

Potential [5]: 0.92
SMILES: CC(C)=CCC/C(C)=C/CC/C(C)=C/CCC1(C)C=Cc2cc(O)c(C)c(C)c2O1 (stereo not given)
Inhibition [3]: 69%

Potential [5]: 1.26
SMILES: CC(C)=CCC/C(C)=C/CC/C(C)=C/CCC1(C)CCc2ccc(O)c(O)c2O1 (stereo not given)
Inhibition [3]: 27%

inhibition [8]: 33%
IC50 [4]: 3 µM
Potential [5]: 1.21
SMILES: CC(C)=CCC/C(C)=C/CC/C(C)=C/CCC1(C)CCc2cc(O)c(F)cc2O1 (stereo not given)
Inhibition [3]: 60%

Potential [5]: 1.27
SMILES: CC(C)=CCC/C(C)=C/CC/C(C)=C/CCC1(C)CCc2c(O)cccc2O1 (stereo not given)
Inhibition [3]: 62%

SMILES: CC(C)=CCC/C(C)=C\CCC1(C)CCc2cc(O)ccc2O1 (stereo not given)
LDL cholesterol [1]: 39 mg 100ml-1
HDL cholesterol [2]: 94 mg 100ml-1
Total cholesterol [2]: 142 mg 100ml-1
Triglycerides [2]: 67 mg 100ml-1
inhibition [8]: 39%
Inhibition [3]: 55%
IC50 [4]: 2 µM
Ratio [6]: 0.66

inhibition [8]: 45%
SMILES: CC(C)=CCC/C(C)=C/CC/C=C\CCC1(C)CCc2cc(O)c(C)c(C)c2O1 (stereo not given)
Inhibition [3]: 81%

IC50 [4]: 4 µM
SMILES: CC(C)=CCC/C(C)=C/CCC1(C)CCc2c(O)cc(N3CCCC3)cc2O1 (stereo not given)
Inhibition [3]: 54%

SMILES: CCCCC/C=C/C/C=C/CCCCCCCC1(C)CCc2cc(O)c(C)c(C)c2O1 (stereo not given)
Inhibition [3]: 17%

SMILES: CC(C)=CCC/C(C)=C/CC/C=C/CCC1(C)CCc2cc(O)c(C)c(C)c2O1 (stereo not given)
Inhibition [3]: 68%

SMILES: CC(C)=CCC/C(C)=C/CCC1(C)CCc2cc(O)ccc2O1 (stereo not given)
LDL cholesterol [1]: 33 mg 100ml-1
HDL cholesterol [2]: 93 mg 100ml-1
Total cholesterol [2]: 130 mg 100ml-1
Triglycerides [2]: 73 mg 100ml-1
inhibition [8]: 52%
Inhibition [3]: 48%
IC50 [4]: 2 µM
Ratio [6]: 0.72

Potential [5]: 1.24
SMILES: CC(C)=CCC/C(C)=C/CC/C(C)=C/CCC1(C)CCc2cccc(O)c2O1 (stereo not given)
Inhibition [3]: 46%

inhibition [8]: 40%
IC50 [4]: > 10 µM
Potential [5]: 1.06
SMILES: CC(C)=CCC/C(C)=C/CC/C(C)=C/CCC1(C)CCc2c(cc(C)c(O)c2C)O1 (stereo not given)
Inhibition [3]: 42%

SMILES: CC(C)=CCC/C(C)=C/CC/C(C)=C/CCC1(C)CCc2cc(O)cc(Br)c2O1 (stereo not given)
LDL cholesterol [9]: 45 mg 100ml-1
HDL cholesterol [10]: 93 mg 100ml-1
Total cholesterol [10]: 139 mg 100ml-1
Triglycerides [10]: 87 mg 100ml-1
Inhibition [3]: 62%
Ratio [6]: 0.67

inhibition [8]: 21%
IC50 [4]: 7 µM
Potential [5]: 1.05
SMILES: CC(C)=CCC/C(C)=C/CC/C(C)=C/CCC1(C)CCc2c(C)c(O)cc(C)c2O1 (stereo not given)
Inhibition [3]: 43%

inhibition [8]: 46%
SMILES: CC(C)=CCC/C(C)=C/CCC#CCCC1(C)CCc2cc(O)c(C)c(C)c2O1 (stereo not given)
Inhibition [3]: 81%

Potential [5]: 1.2
SMILES: CC(C)=CCC/C(C)=C/CC/C(C)=C/CCc1oc2c(C)c(C)c(O)cc2c(=O)c1O
Inhibition [3]: 61%

IC50 [4]: > 10 µM
SMILES: C/C(=C\CCC1(C)CCc2cc(O)c(F)cc2O1)CO (stereo not given)
Inhibition [3]: 15%
